pIC50: −log10 of the molar value. Numbered stars: 1 amine (or outer) side, 2 acyl side, 3 side chain; on linkers, the order of the positions; unused ones are H or OH. Bridge positions count the residues as written; N and C are the ends. Square brackets hold non-standard residues; d marks the D form. Peptide text beside a SMILES is read from it. * marks the point of attachment. Tyr(Nα-carbamoyl) = NC(=O)N[C@@H](Cc1ccc(O)cc1)C(=O)*; X3 = C[C@H](c1c[nH]c2ccccc12)[C@@H](N[*:1])C(=O)[*:2]; Trp(βS-Me) = C[C@@H](c1c[nH]c2ccccc12)[C@H](N)C(=O)O
Legend:
[1] = target: Somatostatin receptor type 4 (Homo sapiens, UniProt P31391); assay: Binding affinity towards human somatostatin receptor type 4 using [125I][Leu8,D-Trp22,Tyr25]SRIF-28 as radioligand.
Sequence of Somatostatin receptor type 4 (P31391 whole entry): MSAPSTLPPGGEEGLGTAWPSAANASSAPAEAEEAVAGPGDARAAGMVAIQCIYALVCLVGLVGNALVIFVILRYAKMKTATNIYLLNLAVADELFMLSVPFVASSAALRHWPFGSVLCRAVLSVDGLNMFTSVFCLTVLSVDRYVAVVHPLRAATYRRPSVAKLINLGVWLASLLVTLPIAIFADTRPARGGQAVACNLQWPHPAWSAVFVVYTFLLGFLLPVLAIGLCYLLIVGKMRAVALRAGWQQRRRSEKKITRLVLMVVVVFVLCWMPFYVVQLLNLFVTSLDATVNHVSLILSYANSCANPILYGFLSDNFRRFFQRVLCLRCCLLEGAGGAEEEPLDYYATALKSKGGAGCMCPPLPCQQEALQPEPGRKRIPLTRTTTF

[2] = target: Somatostatin receptor type 3 (Homo sapiens, UniProt P32745); assay: Binding affinity towards human somatostatin receptor type 3 using [125I][Leu8,D-Trp22,Tyr25]SRIF-28 as radioligand.
Sequence of Somatostatin receptor type 3 (P32745 whole entry): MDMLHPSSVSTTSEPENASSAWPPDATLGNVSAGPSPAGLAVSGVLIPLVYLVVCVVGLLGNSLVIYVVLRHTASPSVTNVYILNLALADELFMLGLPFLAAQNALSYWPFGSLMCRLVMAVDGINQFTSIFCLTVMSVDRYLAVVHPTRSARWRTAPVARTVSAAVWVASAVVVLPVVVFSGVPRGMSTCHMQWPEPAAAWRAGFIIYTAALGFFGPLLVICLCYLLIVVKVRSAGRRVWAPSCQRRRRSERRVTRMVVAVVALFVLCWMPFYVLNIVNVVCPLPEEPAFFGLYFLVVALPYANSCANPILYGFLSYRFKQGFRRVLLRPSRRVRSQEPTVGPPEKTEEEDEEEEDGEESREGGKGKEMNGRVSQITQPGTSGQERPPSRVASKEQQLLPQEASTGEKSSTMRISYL
In short: (§1)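 Receptor autoradiography on 20-µm cryostat sections of pellets of cells stably expressing the cloned human receptor. Cell hosts: sst1 CHO-K1, sst2 CCL39, sst3 CCL39, sst5 CHO-K1. Sections were incubated with radioligand at 30 000 cpm/100 µL and displaced by unlabeled peptide from 0.1 to 1000 nM. SRIF-28 was run in parallel as control. IC50 was obtained by computer-assisted image quantification against calibrated isotope tissue standards.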

[3] = target: Somatostatin receptor type 1 (Homo sapiens, UniProt P30872); assay: Binding affinity towards human somatostatin receptor type 1 using [125I][Leu8,D-Trp22,Tyr25]SRIF-28 as radioligand.; in short: as §1
Sequence of Somatostatin receptor type 1 (P30872 whole entry): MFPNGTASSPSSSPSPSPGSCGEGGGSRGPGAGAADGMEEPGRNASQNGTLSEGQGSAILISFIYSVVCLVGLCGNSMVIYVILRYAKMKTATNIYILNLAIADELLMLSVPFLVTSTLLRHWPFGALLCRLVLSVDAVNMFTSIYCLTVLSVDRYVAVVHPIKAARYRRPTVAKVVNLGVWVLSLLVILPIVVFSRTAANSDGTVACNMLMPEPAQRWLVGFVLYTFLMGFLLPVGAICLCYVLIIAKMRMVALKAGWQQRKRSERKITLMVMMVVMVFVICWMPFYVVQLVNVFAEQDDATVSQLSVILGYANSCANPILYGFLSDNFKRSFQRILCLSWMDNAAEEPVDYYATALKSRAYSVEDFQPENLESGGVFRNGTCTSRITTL

[4] = target: Somatostatin receptor type 2 (Homo sapiens, UniProt P30874); assay: Binding affinity towards human somatostatin receptor type 2 using [125I][Leu8,D-Trp22,Tyr25]SRIF-28 as radioligand.; in short: as §1
Sequence of Somatostatin receptor type 2 (P30874 whole entry): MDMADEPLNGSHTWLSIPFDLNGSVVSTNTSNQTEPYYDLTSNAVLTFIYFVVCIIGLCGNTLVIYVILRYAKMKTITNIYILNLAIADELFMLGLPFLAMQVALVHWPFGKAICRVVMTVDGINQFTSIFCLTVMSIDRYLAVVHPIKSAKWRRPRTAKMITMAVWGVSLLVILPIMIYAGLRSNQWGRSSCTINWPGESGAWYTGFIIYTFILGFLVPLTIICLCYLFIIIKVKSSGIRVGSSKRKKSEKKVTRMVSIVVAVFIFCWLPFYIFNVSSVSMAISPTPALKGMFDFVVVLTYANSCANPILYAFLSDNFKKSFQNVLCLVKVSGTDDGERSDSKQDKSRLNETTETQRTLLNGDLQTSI

[5] = target: Somatostatin receptor type 5 (Homo sapiens, UniProt P35346); assay: Binding affinity towards human somatostatin receptor type 5 using [125I][Leu8,D-Trp22,Tyr25]SRIF-28 as radioligand.; in short: as §1
Sequence of Somatostatin receptor type 5 (P35346 whole entry): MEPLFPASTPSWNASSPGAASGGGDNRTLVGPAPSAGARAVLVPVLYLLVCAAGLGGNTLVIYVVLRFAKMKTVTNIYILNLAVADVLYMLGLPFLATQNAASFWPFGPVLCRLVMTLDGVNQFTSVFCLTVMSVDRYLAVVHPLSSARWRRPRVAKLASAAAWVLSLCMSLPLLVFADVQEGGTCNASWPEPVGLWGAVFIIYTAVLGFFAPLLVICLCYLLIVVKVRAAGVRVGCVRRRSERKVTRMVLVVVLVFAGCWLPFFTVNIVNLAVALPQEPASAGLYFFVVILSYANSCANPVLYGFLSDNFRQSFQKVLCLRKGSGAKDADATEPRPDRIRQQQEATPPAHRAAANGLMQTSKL

SMILES	pIC50 [1]	pIC50 [2]	pIC50 [3]	pIC50 [4]	pIC50 [5]
COC(=O)[C@H](CCCN=C(N)N)NC(=O)CCCc1c(-c2ccccc2)[nH]c2c(F)cc(F)cc12	8.38				
C[C@@H]1NC(=O)[C@H](Cc2ccccc2)NC(=O)[C@@H](NC(=O)[C@@H](N)Cc2ccc(O)c(I)c2)CSSC[C@@H](C(=O)O)NC(=O)[C@H](Cc2ccccc2)NC(=O)[C@H]([C@@H](C)O)NC(=O)[C@H](CCCCN)NC(=O)[C@H](Cc2c[nH]c3ccccc23)NC1=O	8.46	5.99	< 6.00	< 6.00	< 6.00
C[C@@H](O)[C@@H]1NC(=O)[C@H](CCCCN)NC(=O)[C@H](Cc2c[nH]c3ccccc23)NC(=O)[C@H](Cc2ccc(N)cc2)NC(=O)[C@H](Cc2ccccc2)NC(=O)[C@@H](NC(=O)[C@H](Cc2ccc(O)c(I)c2)NC(N)=O)CSSC[C@@H](C(=O)O)NC(=O)[C@H](Cc2ccccc2)NC1=O	8.06	6.49	< 6.00	< 6.00	6.00
C[C@@H]1NC(=O)[C@H](Cc2ccccc2)NC(=O)[C@@H](NC(=O)[C@@H](N)Cc2ccc(O)cc2)CSSC[C@@H](C(=O)O)NC(=O)[C@H](Cc2ccccc2)NC(=O)[C@H]([C@@H](C)O)NC(=O)[C@H](CCCCN)NC(=O)[C@@H]([C@@H](C)c2c[nH]c3ccccc23)NC1=O	8.25	6.42	< 6.00	7.34	
C[C@@H](O)[C@@H]1NC(=O)[C@H](CCCCN)NC(=O)[C@H](Cc2c[nH]c3ccccc23)NC(=O)[C@H](CCCN)NC(=O)[C@H](Cc2ccccc2)NC(=O)[C@@H](NC(=O)[C@H](Cc2ccc(O)cc2)NC(N)=O)CSSC[C@@H](C(=O)O)NC(=O)[C@H](Cc2ccccc2)NC1=O	8.68	< 6.00	7.00	6.25	
C[C@@H](O)[C@@H]1NC(=O)[C@H](CCCCN)NC(=O)[C@@H](Cc2c[nH]c3ccccc23)NC(=O)[C@H](Cc2ccc(N)cc2)NC(=O)[C@H](Cc2ccccc2)NC(=O)[C@@H](NC(N)=O)CSSC[C@@H](C(=O)O)NC(=O)[C@H](Cc2ccc(O)cc2)NC1=O			< 6.00		
C[C@@H](O)[C@@H]1NC(=O)[C@H](CCCCN)NC(=O)[C@H](Cc2c[nH]c3ccccc23)NC(=O)[C@H](Cc2ccc(N)cc2)NC(=O)[C@H](Cc2ccccc2)NC(=O)[C@@H](NC(N)=O)CSSC[C@@H](C(=O)O)NC(=O)[C@H](Cc2ccc(O)cc2)NC1=O				< 6.00	
C[C@@H]1NC(=O)[C@H](Cc2ccccc2)NC(=O)[C@@H](NC(=O)[C@@H](N)Cc2ccc(O)cc2)CSSC[C@@H](C(=O)O)NC(=O)[C@H](Cc2ccccc2)NC(=O)[C@H]([C@@H](C)O)NC(=O)[C@H](CCCCN)NC(=O)[C@H](Cc2c[nH]c3ccccc23)NC1=O			< 6.00		
C[C@@H](O)[C@@H]1NC(=O)[C@H](CCCCN)NC(=O)[C@H](Cc2c[nH]c3ccccc23)NC(=O)[C@H](Cc2ccccc2)NC(=O)[C@H](Cc2ccccc2)NC(=O)[C@@H](N)CSSC[C@@H](C(=O)O)NC(=O)[C@H](Cc2ccccc2)NC1=O (H-CFFWKTFC-OH; disulfide 1-8)	9.15	7.89	8.28	6.89	7.85
C[C@@H](O)[C@@H]1NC(=O)[C@H](CCCCN)NC(=O)[C@H]([C@@H](C)c2c[nH]c3ccccc23)NC(=O)[C@H](Cc2ccccc2)NC(=O)[C@H](Cc2ccccc2)NC(=O)[C@@H](N)CSSC[C@@H](C(=O)O)NC(=O)[C@H](Cc2ccccc2)NC1=O (H-CFF[Trp(βS-Me)]KTFC-OH; disulfide 1-8)	8.74	6.48	7.68	7.57	6.66
C[C@H](c1c[nH]c2ccccc12)[C@H]1NC(=O)[C@H](Cc2ccccc2)NC(=O)[C@H](Cc2ccccc2)NC(=O)[C@@H](N)CSSC[C@@H](C(=O)O)NC(=O)[C@H](Cc2ccccc2)NC(=O)[C@H]([C@@H](C)O)NC(=O)[C@H](CCCCN)NC1=O (H-CFF[X3]KTFC-OH; disulfide 1-8)	8.40	7.28	7.31	7.40	7.38
C[C@@H](O)[C@@H]1NC(=O)[C@H](CCCCN)NC(=O)[C@@H](Cc2c[nH]c3ccccc23)NC(=O)[C@H](Cc2ccccc2)NC(=O)[C@H](Cc2ccccc2)NC(=O)[C@@H](N)CSSC[C@@H](C(=O)O)NC(=O)[C@H](Cc2ccccc2)NC1=O (H-CFF[dW]KTFC-OH; disulfide 1-8)	8.74	7.89	7.57	7.39	7.34
C[C@@H](O)[C@@H]1NC(=O)[C@H](CCCCN)NC(=O)[C@H](Cc2c[nH]c3ccccc23)NC(=O)[C@H](Cc2ccccc2)NC(=O)[C@H](Cc2ccccc2)NC(=O)[C@@H](NC(=O)[C@@H](N)Cc2ccc(O)cc2)CSSC[C@@H](C(=O)O)NC(=O)[C@H](Cc2ccccc2)NC1=O (H-YCFFWKTFC-OH; disulfide 2-9)	8.80	7.24	7.89	6.75	
C[C@@H](O)[C@@H]1NC(=O)[C@H](CCCCN)NC(=O)[C@H]([C@@H](C)c2c[nH]c3ccccc23)NC(=O)[C@H](Cc2ccccc2)NC(=O)[C@H](Cc2ccccc2)NC(=O)[C@@H](NC(=O)[C@@H](N)Cc2ccc(O)cc2)CSSC[C@@H](C(=O)O)NC(=O)[C@H](Cc2ccccc2)NC1=O (H-YCFF[Trp(βS-Me)]KTFC-OH; disulfide 2-9)	9.05	6.94	7.06	7.32	
C[C@@H]1NC(=O)[C@H](Cc2ccccc2)NC(=O)[C@@H](NC(=O)[C@H](Cc2ccc(O)cc2)NC(N)=O)CSSC[C@@H](C(=O)O)NC(=O)[C@H](Cc2ccccc2)NC(=O)[C@H]([C@@H](C)O)NC(=O)[C@H](CCCCN)NC(=O)[C@H](Cc2c[nH]c3ccccc23)NC1=O ({Tyr(Nα-carbamoyl)}-CFAWKTFC-OH; disulfide 1-8)	8.62		< 6.00		< 6.00

Results, then the compound that gave them:

pIC50 [1]	pIC50 [2]	pIC50 [3]	pIC50 [4]	pIC50 [5]	SMILES
8.74	7.45	6.93	7.59	7.69	C[C@@H](O)[C@@H]1NC(=O)[C@H](CCCCN)NC(=O)[C@@H](Cc2c[nH]c3ccccc23)NC(=O)[C@H](Cc2ccc(O)cc2)NC(=O)[C@H](Cc2ccccc2)NC(=O)[C@@H](N)CSSC[C@@H](C(=O)O)NC(=O)[C@H](Cc2ccccc2)NC1=O
		< 6.00			C[C@@H]1NC(=O)[C@H](Cc2ccccc2)NC(=O)[C@@H](N)CSSC[C@@H](C(=O)O)NC(=O)[C@H](Cc2ccccc2)NC(=O)[C@H]([C@@H](C)O)NC(=O)[C@H](CCCCN)NC(=O)[C@H](Cc2c[nH]c3ccccc23)NC1=O
		< 6.00			C[C@@H]1NC(=O)[C@H](Cc2ccccc2)NC(=O)[C@@H](N)CSSC[C@@H](C(=O)O)NC(=O)[C@H](Cc2ccccc2)NC(=O)[C@H]([C@@H](C)O)NC(=O)[C@H](CCCCN)NC(=O)[C@@H](Cc2c[nH]c3ccccc23)NC1=O
8.89	7.66	7.57	7.27	7.20	C[C@@H](O)[C@@H]1NC(=O)[C@H](CCCCN)NC(=O)[C@H](Cc2c[nH]c3ccccc23)NC(=O)[C@H](Cc2ccc(O)cc2)NC(=O)[C@H](Cc2ccccc2)NC(=O)[C@@H](N)CSSC[C@@H](C(=O)O)NC(=O)[C@H](Cc2ccccc2)NC1=O
	< 6.00				C[C@@H](O)[C@@H]1NC(=O)[C@H](CCCCN)NC(=O)[C@H](Cc2c[nH]c3ccccc23)NC(=O)[C@H](Cc2ccc(N)cc2)NC(=O)[C@H](Cc2ccccc2)NC(=O)[C@@H](N)CSSC[C@@H](C(=O)O)NC(=O)[C@H](Cc2ccccc2)NC1=O
8.82			< 6.00	< 6.00	CC(O)[C@@H]1NC(=O)[C@H](CCCCN)NC(=O)[C@H](Cc2c[nH]c3ccccc23)NC(=O)[C@H](Cc2ccc(N)cc2)NC(=O)C(Cc2ccccc2)NC(=O)C(NC(N)=O)CSSC[C@@H](C(=O)O)NC(=O)[C@H](Cc2ccccc2)NC1=O (single isomer, unassigned)
9.00	7.80	7.26	7.28		C[C@@H](O)[C@@H]1NC(=O)[C@H](CCCCN)NC(=O)[C@@H](Cc2c[nH]c3ccccc23)NC(=O)[C@H](Cc2ccccc2)NC(=O)[C@H](Cc2ccccc2)NC(=O)[C@@H](NC(N)=O)CSSC[C@@H](C(=O)O)NC(=O)[C@H](Cc2ccc(O)cc2)NC1=O (stereo in doubt)
9.29	8.09	7.99	7.81	8.32	C[C@@H](O)[C@@H]1NC(=O)[C@H](CCCCN)NC(=O)[C@@H](Cc2c[nH]c3ccccc23)NC(=O)[C@H](Cc2ccccc2)NC(=O)[C@H](Cc2ccccc2)NC(=O)[C@@H](N)CSSC[C@@H](C(=O)O)NC(=O)[C@H](Cc2ccc(O)cc2)NC1=O (stereo in doubt)
8.89	8.00	8.19	7.37	7.62	C[C@@H](O)[C@@H]1NC(=O)[C@H](CCCCN)NC(=O)[C@H](Cc2c[nH]c3ccccc23)NC(=O)[C@H](Cc2ccccc2)NC(=O)[C@H](Cc2ccccc2)NC(=O)[C@@H](N)CSSC[C@@H](C(=O)O)NC(=O)[C@H](Cc2ccc(O)cc2)NC1=O (stereo in doubt)

Source: ChEMBL document CHEMBL1144907, “Novel sst(4)-selective somatostatin (SRIF) agonists. 3. Analogues amenable to radiolabeling” (J Med Chem, 2003)
